Measured values taken from ChEMBL document CHEMBL1149243, “Lactams as EP4 prostanoid receptor agonists. 3. Discovery of N-ethylbenzoic acid 2-pyrrolidinones as subtype selective agents” (J Med Chem, 2004).
pKi: −log10 of the molar value.

Assays:
[1] = Volume of distribution in Wistar Han rat at 1 mg/kg, iv; format: ADME, organism-based; parameters: dose 1 mg/kg, route intravenous; details: in vivo, read-out: Vbeta
In short: (§1)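 Single i.v. dose of 1.0 mg/kg lactam; parent compound in plasma quantified by LC-MS/MS with detection down to 0.1 ng/mL. Reported values are averages after i.v. dosing.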

[2] = Half life in Wistar Han rat at 1 mg/kg, iv; format: ADME, organism-based; parameters: dose 1 mg/kg, route intravenous; details: in vivo; in short: as §1
[3] = target: T1, Prostaglandin E2 receptor EP4 subtype (Homo sapiens, UniProt P35408); assay: Functional activity at human EP4 receptor
T1 sequence (P35408 whole entry): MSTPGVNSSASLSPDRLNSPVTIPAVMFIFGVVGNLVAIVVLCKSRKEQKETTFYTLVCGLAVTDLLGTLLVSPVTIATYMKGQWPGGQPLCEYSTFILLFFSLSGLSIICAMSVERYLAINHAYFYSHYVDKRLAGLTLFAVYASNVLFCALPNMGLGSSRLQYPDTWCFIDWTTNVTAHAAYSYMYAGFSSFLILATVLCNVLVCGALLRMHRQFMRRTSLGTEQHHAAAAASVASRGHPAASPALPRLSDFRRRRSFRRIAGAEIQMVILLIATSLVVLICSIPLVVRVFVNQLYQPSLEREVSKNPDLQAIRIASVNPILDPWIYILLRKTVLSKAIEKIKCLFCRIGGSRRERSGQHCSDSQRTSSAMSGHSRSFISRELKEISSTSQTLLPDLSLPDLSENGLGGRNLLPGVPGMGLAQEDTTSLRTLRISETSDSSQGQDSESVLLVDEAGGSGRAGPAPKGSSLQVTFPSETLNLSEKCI

[4] = Clearance in Wistar Han rat at 1 mg/kg, iv; format: ADME, organism-based; parameters: dose 1 mg/kg, route intravenous; details: in vivo; in short: as §1
[5] = target: T1, Prostaglandin E2 receptor EP4 subtype; assay: Binding affinity to human EP4 receptor
[6] = target: T2, Prostaglandin E2 receptor EP3 subtype (Homo sapiens, UniProt P43115); assay: Binding affinity to human EP3 receptor
T2 sequence (P43115 whole entry): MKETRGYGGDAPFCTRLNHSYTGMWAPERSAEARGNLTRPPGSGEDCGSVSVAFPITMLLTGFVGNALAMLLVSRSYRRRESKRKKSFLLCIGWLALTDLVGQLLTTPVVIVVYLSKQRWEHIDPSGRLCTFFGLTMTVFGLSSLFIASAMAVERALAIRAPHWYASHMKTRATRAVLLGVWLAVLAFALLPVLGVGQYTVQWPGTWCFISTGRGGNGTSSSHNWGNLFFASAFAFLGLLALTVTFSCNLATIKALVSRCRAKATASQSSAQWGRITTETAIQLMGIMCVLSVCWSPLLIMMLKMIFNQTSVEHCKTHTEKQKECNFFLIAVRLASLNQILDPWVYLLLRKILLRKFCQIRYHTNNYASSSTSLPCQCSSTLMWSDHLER

[7] = target: Prostaglandin E2 receptor EP2 subtype (Homo sapiens, UniProt P43116); assay: Binding affinity to human EP2 receptor
Prostaglandin E2 receptor EP2 subtype, sequence (P43116 whole entry): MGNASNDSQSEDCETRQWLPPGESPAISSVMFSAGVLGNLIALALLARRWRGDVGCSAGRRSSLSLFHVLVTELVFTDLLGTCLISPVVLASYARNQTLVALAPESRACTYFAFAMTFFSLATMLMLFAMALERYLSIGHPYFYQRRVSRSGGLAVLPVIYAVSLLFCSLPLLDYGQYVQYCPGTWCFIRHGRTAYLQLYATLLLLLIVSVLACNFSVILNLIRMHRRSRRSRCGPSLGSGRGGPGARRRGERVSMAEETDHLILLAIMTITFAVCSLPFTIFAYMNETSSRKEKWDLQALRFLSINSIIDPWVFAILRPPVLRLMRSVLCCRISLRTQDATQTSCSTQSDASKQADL

[8] = target: T3, Prostaglandin E2 receptor EP1 subtype (Homo sapiens, UniProt P34995); assay: Binding affinity to human EP1 receptor
T3 sequence (P34995 whole entry): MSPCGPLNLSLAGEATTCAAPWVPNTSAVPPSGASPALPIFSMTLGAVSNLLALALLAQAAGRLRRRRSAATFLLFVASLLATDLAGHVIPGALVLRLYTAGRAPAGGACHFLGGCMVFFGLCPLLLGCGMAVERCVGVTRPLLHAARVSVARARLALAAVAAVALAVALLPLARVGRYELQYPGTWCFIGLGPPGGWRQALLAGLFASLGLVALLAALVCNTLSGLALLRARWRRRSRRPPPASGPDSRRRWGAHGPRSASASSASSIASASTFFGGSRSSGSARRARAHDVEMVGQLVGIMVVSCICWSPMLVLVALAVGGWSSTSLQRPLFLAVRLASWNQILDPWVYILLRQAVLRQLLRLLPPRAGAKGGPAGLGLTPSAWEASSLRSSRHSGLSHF

Q: Which Vd [1] does the source give for `CCCCC[C@H](O)CC[C@H]1CCC(=O)N1CCc1ccc(C(=O)O)cc1` here?
A: 15.3 L/kg

Q: And the half-life [2]?
A: 210 min

Q: What about the EC50 [3] of the same compound?
A: 130 nM (agonist)

Q: And the clearance [4]?
A: 50 mL/min/kg

Q: What about the Ki [5] of the same compound?
A: 17 nM (antagonist)

Q: What about the pKi [6] of the same compound?
A: 4.04

Q: What about the Ki [7] of the same compound?
A: 35 nM (antagonist)

Q: What does the source list for `CCCCC[C@H](O)/C=C/[C@H]1CCC(=O)N1CCSCCCC(=O)O`?
A: half-life [2]: 45.6 min; EC50 [3]: 17 nM (agonist); clearance [4]: 10.5 mL/min/kg; Ki [5]: 3.8 nM (antagonist); Ki [6]: 1900 nM (antagonist); Ki [7]: 4700 nM (antagonist)

Q: Which EC50 [3] does the source give for `COCc1cccc(C[C@H](O)/C=C/[C@H]2CCC(=O)N2CCc2ccc(C(=O)O)cc2)c1` here?
A: 5.9 nM (agonist)

Q: What about the Ki [5] of the same compound?
A: 0.7 nM (antagonist)

Q: What about the pKi [6] of the same compound?
A: < 4.00

Q: What about the Ki [7] of the same compound?
A: 2500 nM (antagonist)

Q: What does the source list for `CCCCC[C@H](O)/C=C/[C@H]1CCC(=O)N1CCCCCCC(=O)O`?
A: Vd [1]: 6.9 L/kg; half-life [2]: 52.2 min; clearance [4]: 91.7 mL/min/kg

Q: Which results are given for `Cc1cc(Cl)ccc1-c1cccc([C@H](O)CC[C@H]2CCC(=O)N2CCc2ccc(C(=O)O)cc2)c1`?
A: pKi [8]: 4.74; EC50 [3]: 0.04 nM (agonist); pKi [6]: 4.27

Q: Which EC50 [3] does the source give for `O=C(O)c1ccc(CCN2C(=O)CC[C@@H]2CC[C@@H](O)CCC2CCC2)cc1` here?
A: 150 nM (agonist)

Q: What about the Ki [5] of the same compound?
A: 18 nM (antagonist)

Q: And the pKi [6]?
A: 4.11

Q: And the Ki [7]?
A: 220 nM (antagonist)

Q: What does the source list for `CCCCC[C@H](O)/C=C/[C@H]1CCC(=O)N1CCc1ccc(C(=O)O)s1`?
A: EC50 [3]: 12 nM (agonist); Ki [5]: 6.9 nM (antagonist); pKi [6]: < 4.00; Ki [7]: 3700 nM (antagonist)

Q: What does the source list for `CCCCC[C@H](O)/C=C/[C@H]1CCC(=O)N1CCc1ccc(C(=O)O)cc1`?
A: pKi [8]: < 4.00; half-life [2]: 46.8 min; EC50 [3]: 11 nM (agonist); clearance [4]: 41.7 mL/min/kg; Ki [5]: 2.9 nM (antagonist); pKi [6]: 4.96

Q: Which results are given for `O=C(O)c1ccc(CCN2C(=O)CC[C@@H]2/C=C/[C@@H](O)CCC2CCC2)cc1`?
A: EC50 [3]: 0.2 nM (agonist); Ki [5]: 1 nM (antagonist); pKi [6]: 4.10; Ki [7]: 75 nM (antagonist)

Q: For `CCCCC[C@H](O)/C=C/[C@H]1CCC(=O)N1CCCCOCC(=O)O`, which Vd [1] is on record?
A: 1.5 L/kg
